Test results published in ChEMBL document CHEMBL2407024, “Antimicrobial activity of imidazo[1,5-a]quinoxaline derivatives with pyridinium moiety” (Eur J Med Chem, 2013).

Columns and labels:
[1] = tested on: Trichophyton mentagrophytes; assay: Antifungal activity against Trichophyton mentagrophytes measured every 24 hrs for 14 days by conventional dilution method; format: functional
Procedure, shortened: (§1)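 Dilution assay in Sabouraud dextrose broth, inoculum 2 × 10^3–4 cfu/ml. MIC is the lowest concentration with no visible growth after 14 days of incubation. Run alongside a positive growth control and standard drug controls. Tests in duplicate, repeated twice.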

Pseudomonas aeruginosa [2] = assay: Antibacterial activity against Pseudomonas aeruginosa 9027 measured every 24 hrs for 5 days by conventional dilution method; format: functional
Procedure, shortened: (§2)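 Broth dilution in nutrient broth, inoculum 3 × 10⁵ cfu/ml. MIC is the lowest concentration showing no growth, read visually every 24 h over 5 days. Run alongside a positive growth control and standard drug controls. Tests in duplicate, repeated twice.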

Escherichia coli [3] = assay: Antibacterial activity against Escherichia coli F-50 measured every 24 hrs for 5 days by conventional dilution method; format: functional; procedure, shortened: as §2
Staphylococcus aureus [4] = assay: Antibacterial activity against Staphylococcus aureus 209p measured every 24 hrs for 5 days by conventional dilution method; format: functional; procedure, shortened: as §2
Aspergillus niger [5] = assay: Fungicidal activity against Aspergillus niger BKMF-1119 after 6 hrs; format: functional; conditions: BKMF-1119, 6 h
Procedure, shortened: (§3)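 Tubes of test compound (5 to 500 per ml, 1 mL in nutrient agar) with fungi were incubated at 26 °C for 6 h. Inocula were then prepared in Sabouraud dextrose broth and incubated at 26 °C. The fungicidal concentration is the one giving total cell death.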

[6] = tested on: Trichophyton mentagrophytes; assay: Fungicidal activity against Trichophyton mentagrophytes after 6 hrs; format: functional; procedure, shortened: as §3
Escherichia coli [7] = assay: Bactericidal activity against Escherichia coli F-50 after 4 hrs; format: functional; conditions: F-50, 4 h
Procedure, shortened: (§4)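 Tubes contained 1 mL test compound in nutrient agar, 5 to 500 per ml. Bacteria in normal saline broth (3 × 10⁵ cfu/ml, 1 mL) were added and held 4 h, then transferred onto meal-peptone agar plates and incubated at 37 °C. MBC is the dilution giving total cell death.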

Bacillus cereus [8] = assay: Bactericidal activity against Bacillus cereus 8035 after 4 hrs; format: functional; conditions: Bacillus cereus, 8035, 4 h; procedure, shortened: as §4
Candida albicans [9] = assay: Antifungal activity against Candida albicans 885-653 measured every 24 hrs for 14 days by conventional dilution method; format: functional; procedure, shortened: as §1
Staphylococcus aureus [10] = assay: Bactericidal activity against Staphylococcus aureus 209p after 4 hrs; format: functional; procedure, shortened: as §4
[11] = Acute toxicity in ip dosed mouse; format: organism-based; conditions: in vivo
Procedure, shortened: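 Mice; each compound given at 5 dose levels, 10 animals per dose (n = 50 per compound). Animals observed for 72 h; toxicity expressed as average lethal dose (LD50) calculated from mortality across dose groups.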

Candida albicans [12] = assay: Fungicidal activity against Candida albicans 885-653 after 6 hrs; format: functional; conditions: 885-653, 6 h; procedure, shortened: as §3
Bacillus cereus [13] = assay: Antibacterial activity against Bacillus cereus 8035 measured every 24 hrs for 5 days by conventional dilution method; format: functional; procedure, shortened: as §2
Pseudomonas aeruginosa [14] = assay: Bactericidal activity against Pseudomonas aeruginosa 9027 after 4 hrs; format: functional; conditions: Pseudomonas aeruginosa, 9027, 4 h; procedure, shortened: as §4
Aspergillus niger [15] = assay: Antifungal activity against Aspergillus niger BKMF-1119 measured every 24 hrs for 14 days by conventional dilution method; format: functional; procedure, shortened: as §1

Compound `CCCCCCCCC[n+]1cccc(-c2nc(-c3ccccc3)c3c(=O)n(CCCCCC)c4ccccc4n23)c1.[I-]` has an MIC [1] of over 500 µg/mL, an MIC (Pseudomonas aeruginosa [2]) of over 500 µg/mL and an MIC (Escherichia coli [3]) of over 500 µg/mL. For the same compound, the MIC (Staphylococcus aureus [4]) was 0.78 µg/mL, the MFC (Aspergillus niger [5]) was over 500 µg/mL and the MFC [6] was over 500 µg/mL. For the same compound, the MBC (Escherichia coli [7]) was over 500 µg/mL, the MBC (Bacillus cereus [8]) was 500 µg/mL and the MIC (Candida albicans [9]) was 500 µg/mL. For the same compound, the MBC (Staphylococcus aureus [10]) was 5 µg/mL, the LD50 [11] was 52.5 mg/kg and the MFC (Candida albicans [12]) was 500 µg/mL. It also gave an MIC (Bacillus cereus [13]) of 0.78 µg/mL, an MBC (Pseudomonas aeruginosa [14]) of over 500 µg/mL and an MIC (Aspergillus niger [15]) of over 500 µg/mL.

Compound `CCCCCCn1c(=O)c2c(-c3ccccc3)nc(-c3ccc[n+](Cc4ccccc4)c3)n2c2ccccc21.[Cl-]` has an MIC [1] of 500 µg/mL, an MIC (Pseudomonas aeruginosa [2]) of over 500 µg/mL and an MIC (Escherichia coli [3]) of over 500 µg/mL. The MIC (Staphylococcus aureus [4]) was 0.97 µg/mL, the MFC (Aspergillus niger [5]) was over 500 µg/mL and the MFC [6] was over 500 µg/mL. For the same compound, the MBC (Escherichia coli [7]) was over 500 µg/mL, the MBC (Bacillus cereus [8]) was over 500 µg/mL and the MIC (Candida albicans [9]) was 7.8 µg/mL. It also gave an MBC (Staphylococcus aureus [10]) of 50 µg/mL, an LD50 [11] of 61.1 mg/kg and an MFC (Candida albicans [12]) of 500 µg/mL. The MIC (Bacillus cereus [13]) was 6.3 µg/mL, the MBC (Pseudomonas aeruginosa [14]) was over 500 µg/mL and the MIC (Aspergillus niger [15]) was over 500 µg/mL.
